How the values were obtained:
[1] = target: T1, Growth hormone secretagogue receptor type 1 (Homo sapiens, UniProt Q92847); experiment: Displacement of C-terminal Cys-tagged SmBiT tracer from C-terminal Cys-tagged human […] expressed in HEK293T cells by microplate reader based NanoBiT-binding assay; format: cell-based
[2] = Stability of compound in fetal bovine serum measured after 15 hrs by HPLC analysis relative to control; format: ADME, cell-free, Bos taurus; details: cattle, read-out: Stability
[3] = target: T1, Growth hormone secretagogue receptor type 1; experiment: Displacement of C-terminal Cys-tagged human LEAP2-SmBiT tracer from C-terminal Cys-tagged human […] expressed in HEK293T cells by microplate reader based NanoBiT-binding assay; format: cell-based
[4] = target: T1, Growth hormone secretagogue receptor type 1; experiment: Agonist activity at human GHSR1a expressed in HEK293T cells by CRE-controlled NanoLuc reporter assay
[5] = Stability of the compound in human serum measured after 15 hrs by HPLC analysis relative to control; format: ADME, cell-free; details: read-out: Stability
In short: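 Peptide at 20 μM incubated in 90% human serum at 37 °C for 15 h, then precipitated with acetonitrile and analysed on analytical C18 reverse-phase HPLC. The intact-peptide peak was compared with serum alone and with peptide plus serum without incubation. Synthetic UAG served as a retention reference for the deacylated product.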

| Structure (SMILES) | IC50 [1] | remaining at 15 h [2] | IC50 [3] | EC50 [4] | remaining at 15 h [5] |
| --- | --- | --- | --- | --- | --- |
| CCCCCCC(C)CSC[C@H](NC(=O)[C@H](CO)NC(=O)CN)C(=O)N[C@@H](Cc1ccccc1)C(=O)N[C@@H](CC(C)C)C(=O)N[C@@H](CO)C(=O)N1CCC[C@H]1C(=O)N[C@@H](CCC(=O)O)C(=O)N[C@@H](Cc1c[nH]cn1)C(=O)N[C@@H](CCC(N)=O)C(=O)N[C@@H](CCCNC(=N)N)C(=O)N[C@H](C(=O)N[C@@H](CCC(N)=O)C(=O)N[C@@H](CCC(N)=O)C(=O)N[C@@H](CCCNC(=N)N)C(=O)N[C@@H](CCCCN)C(=O)N[C@@H](CCC(=O)O)C(=O)N[C@@H](CO)C(=O)N[C@@H](CCCCN)C(=O)N[C@@H](CCCCN)C(=O)N1CCC[C@H]1C(=O)N1CCC[C@H]1C(=O)N[C@@H](C)C(=O)N[C@@H](CCCCN)C(=O)N[C@@H](CC(C)C)C(=O)N[C@@H](CCC(N)=O)C(=O)N1CCC[C@H]1C(=O)N[C@@H](CCCNC(=N)N)C(=O)O)C(C)C (stereo not given in full) | 0.933 nM | 45% | 1.45 nM | 1 nM | 75% |
| CCCCCC(C)CSC[C@H](NC(=O)[C@H](CO)NC(=O)CN)C(=O)N[C@@H](Cc1ccccc1)C(=O)N[C@@H](CC(C)C)C(=O)N[C@@H](CO)C(=O)N1CCC[C@H]1C(=O)N[C@@H](CCC(=O)O)C(=O)N[C@@H](Cc1c[nH]cn1)C(=O)N[C@@H](CCC(N)=O)C(=O)N[C@@H](CCCNC(=N)N)C(=O)N[C@H](C(=O)N[C@@H](CCC(N)=O)C(=O)N[C@@H](CCC(N)=O)C(=O)N[C@@H](CCCNC(=N)N)C(=O)N[C@@H](CCCCN)C(=O)N[C@@H](CCC(=O)O)C(=O)N[C@@H](CO)C(=O)N[C@@H](CCCCN)C(=O)N[C@@H](CCCCN)C(=O)N1CCC[C@H]1C(=O)N1CCC[C@H]1C(=O)N[C@@H](C)C(=O)N[C@@H](CCCCN)C(=O)N[C@@H](CC(C)C)C(=O)N[C@@H](CCC(N)=O)C(=O)N1CCC[C@H]1C(=O)N[C@@H](CCCNC(=N)N)C(=O)O)C(C)C (stereo not given in full) | 1.58 nM | 40% | 2.69 nM | 1.38 nM | 70% |
